For one experiment, the target named is T1, Papain (Carica papaya, UniProt P00784).
T1 sequence (P00784 134-345): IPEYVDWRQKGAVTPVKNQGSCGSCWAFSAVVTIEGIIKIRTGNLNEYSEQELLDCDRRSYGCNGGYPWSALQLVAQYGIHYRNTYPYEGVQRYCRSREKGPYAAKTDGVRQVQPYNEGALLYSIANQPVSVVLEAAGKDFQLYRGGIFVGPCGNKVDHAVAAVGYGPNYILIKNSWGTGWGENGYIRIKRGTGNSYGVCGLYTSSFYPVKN
The experiment in a line: Selectivity assay with papain. Format: biochemical. The essentials: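 Papain was incubated with increasing compound for 10 min at 21°C in 25 mM sodium acetate with 1 mM DTT. Hydrolysis of the fluorogenic substrate was followed over time (ex 496/em 523 nm). Rates were normalized to the rate without inhibitor and reported as % activity.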

The target in experiment [1] is AVP (adenovirus proteinase) (Human adenovirus C serotype 2, UniProt P03252). The experiment in a line: Inhibition of AVP. Type of experiment: biochemical, adenovirus serotype 2. The essentials:
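Purified adenovirus type 2 AVP was pre-incubated 9 min at 21°C with varied compound in 5 mM NaCl, 20 mM Tris-HCl pH 8, 0.025% DDM, 0.1 mM DTT. pVIc was then added to 20 μM for another 9 min. Rates with 5 μM (Cbz-Leu-Arg-Gly-Gly-NH)₂-Rhodamine were read every 10 s (ex 496/em 523 nm). IC50 came from a four-parameter logistic fit of initial rates.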

Experiment [2] addresses T2, AVP-pVIc complexes (Human adenovirus C serotype 2, UniProt P03252). In words: Inhibition of AVP-pVIc complexes, fluorogenic substrate assay. Type of experiment: biochemical, adenovirus serotype 2.
Experiment [3] has as its system AVP and AVP-pVIc complexes. In words: Coarse screening of structural derivatives for enzyme inhibitors. Type of experiment: biochemical, adenovirus serotype 2. The conditions noted are these: 40 μM compound, 150 mM NaCl, 0.3 μM enzyme. In a few lines: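 AVP (adenovirus type 2, E. coli-expressed) or AVP-pVIc complexes (75 μM each, overnight at 4°C with 20 mM β-mercaptoethanol) were pre-incubated 9 min at 21°C with compound from 10 mM DMSO stock. Buffer was 20 mM Tris-HCl pH 8, 0.025% DDM, 0.1 mM DTT. For AVP, 40 μM pVIc was then added for 9 min more. Initial rates with 5 μM (Cbz-Leu-Arg-Gly-Gly-NH)₂-Rhodamine (ex 496/em 523 nm) were normalized to the no-inhibitor rate.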

A further experiment addresses T3, Trypsin (Bos taurus, UniProt P00760).
T3 sequence (P00760 24-246): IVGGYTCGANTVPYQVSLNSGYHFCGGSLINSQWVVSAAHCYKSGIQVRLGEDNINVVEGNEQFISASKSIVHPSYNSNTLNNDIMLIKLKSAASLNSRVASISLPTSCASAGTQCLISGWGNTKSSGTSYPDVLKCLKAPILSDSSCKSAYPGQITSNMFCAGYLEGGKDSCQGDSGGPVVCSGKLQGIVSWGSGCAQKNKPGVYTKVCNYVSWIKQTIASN
The experiment in a line: Selectivity assay with trypsin. Type of experiment: biochemical. In a few lines:
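TPCK-treated trypsin was exposed to increasing compound at 21°C in 25 mM HEPES with 1 mM CaCl₂. Substrate hydrolysis was tracked as fluorescence increase (ex 496/em 523 nm). Rates were normalized to the no-inhibitor rate and expressed as % activity.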

In experiment [4] the target is T2, AVP-pVIc complexes. The experiment in a line: Competitive inhibition of AVP-pVIc complexes. Type of experiment: biochemical, adenovirus serotype 2.
The target in another experiment is AVP (Human adenovirus C serotype 2, UniProt P03252). In words: Mixed inhibition of AVP. Type of experiment: biochemical, adenovirus serotype 2.
Chain of AVP (P03252 whole entry): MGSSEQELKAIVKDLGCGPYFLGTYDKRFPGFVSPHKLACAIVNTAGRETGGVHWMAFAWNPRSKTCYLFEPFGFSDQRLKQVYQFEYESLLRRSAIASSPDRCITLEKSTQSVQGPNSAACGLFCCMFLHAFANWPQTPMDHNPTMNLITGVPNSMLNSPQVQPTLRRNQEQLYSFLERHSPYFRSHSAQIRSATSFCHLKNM
For experiment [5], the target named is Adenovirus proteinase (AVP) (Human adenovirus 2) (UniProt P03252). The conditions noted are these: cited from earlier work.
Chain of Adenovirus proteinase (AVP) (Human adenovirus 2) (P03252 whole entry): as above
Where [6] appears, read: 0.18 μM papain, pH 5, 10 μM (Phe-Arg-NH)2-Rhodamine.
The mark [7] stands for this setting: 20 pM trypsin, 10 min, pH 7.5, 10 μM (Ile-Pro-Arg-NH)2-Rhodamine.
The mark [8] stands for this setting: concentrations 50-fold higher than that inhibiting AVP or AVP-pVIc by more than 90%.
[9] abbreviates: best fitting model, SigmaPlot Kinetic Module.

pIC50, pKd, pKi: −log10 of the molar value. “Also recorded” adds a separate entry of the source.

T2 sequence (P03252 whole entry, one chain of several): as the sequence (P03252 whole entry) above
Chain of AVP (adenovirus proteinase) (P03252 whole entry): as above
Chain of pVIc (P03274 whole entry, looked up): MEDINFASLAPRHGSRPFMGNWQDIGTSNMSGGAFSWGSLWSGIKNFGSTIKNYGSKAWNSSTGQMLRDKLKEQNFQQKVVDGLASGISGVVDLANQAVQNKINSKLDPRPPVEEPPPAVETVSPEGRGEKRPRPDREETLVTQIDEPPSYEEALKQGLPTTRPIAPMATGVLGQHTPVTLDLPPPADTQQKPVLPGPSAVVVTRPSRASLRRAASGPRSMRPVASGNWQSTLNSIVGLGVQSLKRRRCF

By pIC50 is commonly meant the negative decadic logarithm of the IC50, by convention in mol/L. For the compound `CC(C)CCN(CCC(C)C)CC(=O)Nc1ccc(S(=O)(=O)c2ccc(NC(=O)CN(CCC(C)C)CCC(C)C)cc2)cc1` [NSC 37248, 2-[bis(3-methylbutyl)amino]-N-[4-[4-[[2-[bis(3-methylbutyl)amino]acetyl]amino]phenyl]sulfonylphenyl]acetamide], the Inhibition of papain result at Papain (setting [6]) was “No Inhibition”. Besides, the values for the pIC50 (in experiment [1]; against AVP-pVIc complexes [2]) were 6.06 and 5.68, respectively. The “Inhibition in coarse screen” value in experiment [3] is given as “inhibit either the activation of AVP or the activity of AVP-pVIc complexes; also recorded: effective inhibitors”. Besides, the Inhibition of trypsin entry on Trypsin (setting [7]) is “No Inhibition”.
`CC1COCC(C)N1CC(=O)Nc1ccc(S(=O)(=O)c2ccc(NC(=O)CN3C(C)COCC3C)cc2)cc1` (centres unmarked) [NSC 106702, 2-(3,5-dimethylmorpholin-4-yl)-N-[4-[4-[[2-(3,5-dimethylmorpholin-4-yl)acetyl]amino]phenyl]sulfonylphenyl] acetamide]: in experiment [3], the “Inhibition in coarse screen” value is “inhibit either the activation of AVP or the activity of AVP-pVIc complexes”.
By pKi is commonly meant the negative decadic logarithm of the Ki, by convention in mol/L. For the compound `O=C(CN(C1CCCCC1)C1CCCCC1)Nc1ccc(S(=O)(=O)c2ccc(NC(=O)CN(C3CCCCC3)C3CCCCC3)cc2)cc1` [NSC 37249, 2-(dicyclohexylamino)-N-[4-[4-[[2-(dicyclohexylamino)acetyl]amino]phenyl]sulfonylphenyl]acetamide], the Inhibition of papain entry at Papain (setting [6]) was “No Inhibition”; at Papain (setting [8]), “did not inhibit”; at Papain (concentrations up to 50-fold the Ki for AVP) it was “no inhibition was observed”. Besides, the pIC50 in experiment [1] was 6.85; against AVP-pVIc complexes [2], 6.31. Also, the “Inhibition in coarse screen” value in experiment [3] is given as “inhibit either the activation of AVP or the activity of AVP-pVIc complexes; also recorded: effective inhibitors”. Besides, the Inhibition of trypsin result on Trypsin (setting [7]) is given as “No Inhibition”; on Trypsin (setting [8]), “did not inhibit”; at Trypsin (concentrations up to 18 μM), “no inhibition was observed”. Also, the pKi on AVP-pVIc complexes [4] (Ki AVP:pVIc, competitive inhibition model, substrate 2.5-20 μM) was 6.39; on AVP it was 6.82. Also, the “Type of inhibition, AVP-pVIc complexes” value at AVP-pVIc complexes [4] (setting [9]) was “Competitive Inhibition; also recorded: competitive inhibitor”. At AVP (setting [9]), the “Type of inhibition, AVP” value was “Mixed Inhibition”.
Usually pKd stands for the negative decadic logarithm of the Kd, by convention in mol/L. For pVIc (from UniProt P03274), the pKd in experiment [5] was 5.36.
On to `O=C1CN2CCN(CC2)CC(=O)Nc2ccc(cc2)S(=O)(=O)c2ccc(cc2)NC(=O)CN2CCN(CC2)CC(=O)Nc2ccc(cc2)S(=O)(=O)c2ccc(cc2)N1` [NSC 36806, 2,21-dithia-7,10,13,16,26,29,32,35-octaazaheptacyclo[34.2.2.23,6.210,13.217, 20.222,25.229,32]pentaconta-1(38),3,5,17,19,22,24,36,39,43,45,49-dodecaene-8,15,27,34-tetrone 2,2,21,21-tetraoxide], for which the pIC50 against AVP-pVIc complexes [2] is 4.74. Also, on Trypsin (setting [7]), the Inhibition of trypsin result is “did not inhibit”.
In the case of `O=C(Nc1ccc(S(=O)(=O)c2ccc(NC(=O)C(F)(F)N3CCOCC3)cc2)cc1)C(F)(F)N1CCOCC1` [NSC 106721, N-[4-[4-[(2,2-difluoro-2-morpholin-4-ylacetyl)amino]phenyl]sulfonylphenyl]-2,2-difluoro-2-morpholin-4-ylacetamide], the “Inhibition in coarse screen” value in experiment [3] was “inhibit either the activation of AVP or the activity of AVP-pVIc complexes”.
